Measured values taken from ChEMBL document CHEMBL1158403, “Discovery of CP-533536: an EP2 receptor selective prostaglandin E2 (PGE2) agonist that induces local bone formation” (Bioorg Med Chem Lett, 2009).

Columns and labels:
[1] = target: T1, Prostaglandin E2 receptor EP2 subtype (Rattus norvegicus, UniProt Q62928); experiment: Inhibition of rat EP2 receptor expressed in HEK293 cells; type: cell-based
Outline: (§1)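 Rat EP₂ or rat EP₄ receptor stably transfected into HEK-293 cells. Membranes were prepared from these cells for the receptor binding assay.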

[2] = target: T2, Prostaglandin E2 receptor EP4 subtype (Rattus norvegicus, UniProt P43114); experiment: Inhibition of rat EP4 receptor expressed in HEK293 cells; type: cell-based; outline: as §1
[3] = target: T1, Prostaglandin E2 receptor EP2 subtype; experiment: Agonist activity against rat EP2 receptor expressed in HEK293 cells assessed as stimulation of cAMP release; type: functional, cell-based
[4] = system: Rattus norvegicus; experiment: Induction of bone formation in rat assessed as total bone area at 3 mg/kg by peripheral quantitative computerized tomography
[5] = system: Rattus norvegicus; experiment: Induction of bone formation in rat assessed as bone mineral content at 3 mg/kg by peripheral quantitative computerized tomography
[6] = system: Rattus norvegicus; experiment: Induction of bone formation in rat assessed as total bone area at 0.3 mg/kg by peripheral quantitative computerized tomography
[7] = system: Rattus norvegicus; experiment: Induction of bone formation in rat assessed as bone mineral density at 0.3 mg/kg by peripheral quantitative computerized tomography
[8] = Volume of distribution at steady state in Sprague-Dawley rat at 1 mg/kg, iv; type: ADME, organism-based; design: dose 1 mg/kg, route intravenous; conditions: in vivo, read-out: Vdss
Outline: (§2)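 Male Sprague–Dawley rats were given a single i.v. dose of 1 mg/kg. Half-life, clearance and steady-state volume of distribution were derived from the plasma pharmacokinetic profile.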

[9] = system: Rattus norvegicus; experiment: Induction of bone formation in rat assessed as bone mineral density at 1 mg/kg by peripheral quantitative computerized tomography
[10] = system: Rattus norvegicus; experiment: Induction of bone formation in rat assessed as bone mineral content at 0.3 mg/kg by peripheral quantitative computerized tomography
[11] = system: Rattus norvegicus; experiment: Induction of bone formation in rat assessed as bone mineral content at 1 mg/kg by peripheral quantitative computerized tomography
[12] = Half life in Sprague-Dawley rat at 1 mg/kg, iv; type: ADME, organism-based; design: dose 1 mg/kg, route intravenous; conditions: in vivo; outline: as §2
[13] = system: Rattus norvegicus; experiment: Induction of bone formation in rat assessed as bone mineral density at 3 mg/kg by peripheral quantitative computerized tomography
[14] = Clearance in Sprague-Dawley rat at 1 mg/kg, iv; type: ADME, organism-based; design: dose 1 mg/kg, route intravenous; conditions: in vivo; outline: as §2
[15] = system: Rattus norvegicus; experiment: Induction of bone formation in rat assessed as total bone area at 1 mg/kg by peripheral quantitative computerized tomography
[16] = target: T2, Prostaglandin E2 receptor EP4 subtype; experiment: Agonist activity against rat EP4 receptor expressed in HEK293 cells assessed as stimulation of cAMP release; type: functional, cell-based

T1 sequence (Q62928 whole entry): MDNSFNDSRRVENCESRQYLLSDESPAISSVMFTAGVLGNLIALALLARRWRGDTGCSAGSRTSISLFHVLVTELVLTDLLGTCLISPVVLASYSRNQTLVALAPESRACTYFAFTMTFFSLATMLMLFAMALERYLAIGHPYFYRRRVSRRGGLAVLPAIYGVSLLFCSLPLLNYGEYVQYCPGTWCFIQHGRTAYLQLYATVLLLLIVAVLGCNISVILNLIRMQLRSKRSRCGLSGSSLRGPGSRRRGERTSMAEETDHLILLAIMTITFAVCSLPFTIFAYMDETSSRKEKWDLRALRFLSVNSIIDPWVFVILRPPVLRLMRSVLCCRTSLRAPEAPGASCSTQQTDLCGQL
T2 sequence (P43114 whole entry): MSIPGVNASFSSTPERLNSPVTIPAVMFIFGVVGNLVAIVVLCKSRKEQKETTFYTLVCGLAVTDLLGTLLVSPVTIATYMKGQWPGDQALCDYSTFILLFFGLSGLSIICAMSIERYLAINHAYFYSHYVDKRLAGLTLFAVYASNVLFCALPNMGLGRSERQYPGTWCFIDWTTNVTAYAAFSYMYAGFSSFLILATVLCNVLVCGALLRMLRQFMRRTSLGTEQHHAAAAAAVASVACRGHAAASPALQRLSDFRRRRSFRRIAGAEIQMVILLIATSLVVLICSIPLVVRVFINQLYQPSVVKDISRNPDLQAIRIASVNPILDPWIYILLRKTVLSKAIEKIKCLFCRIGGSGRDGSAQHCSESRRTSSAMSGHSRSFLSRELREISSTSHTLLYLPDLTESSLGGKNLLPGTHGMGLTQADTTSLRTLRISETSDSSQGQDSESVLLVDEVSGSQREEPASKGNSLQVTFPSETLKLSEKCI

Compound | IC50 [1] [nM] | IC50 [2] [nM] | EC50 [3] [nM] | further results
CC(C)(C)c1ccc(CN(Cc2cccc(CCC(=O)O)c2)S(=O)(=O)c2ccccn2)cc1 | 52 | > 3200 | 2.3 | –
CC(C)(C)c1ccc(CN(Cc2cccc(CCC(=O)O)c2)S(=O)(=O)c2nccs2)cc1 | 63 | > 3200 | 1.1 | –
CCCCc1ccc(CN(CCCCCCC(=O)O)S(C)(=O)=O)cc1 | 160 | > 3200 | 94 | –
CC(C)(C)c1ccc(CN(Cc2cccc(CCC(=O)O)c2)S(=O)(=O)c2ccc(Cl)cc2)cc1 | > 3200 | > 3200 | – | –
CCCCc1ccc(CN(Cc2ccccc2OCC(=O)O)S(C)(=O)=O)cc1 | > 3200 | > 3200 | – | –
CC(C)(C)c1ccc(CN(Cc2cccc(OCC(=O)O)c2)S(C)(=O)=O)cc1 | 792 | > 3200 | 203 | –
CCCCc1ccc(CN(Cc2cccc(CCC(=O)O)c2)S(C)(=O)=O)cc1 | 270 | > 3200 | 34.4 | –
CC(C)CC(O)CCCN(CCCCCCC(=O)O)S(C)(=O)=O (centres undefined) | 2500 | > 3200 | – | –
CCCCc1ccc(CN(CCc2ccc(CC(=O)O)cc2)S(C)(=O)=O)cc1 | 833 | > 3200 | 413 | –
CCCCCC(O)CCCN(CCCCCCC(=O)O)S(C)(=O)=O (centres undefined) | 225 | 2530 | 134 | –
CC(C)(C)c1ccc(CN(CCCCCCC(=O)O)S(C)(=O)=O)cc1 | 590 | 2470 | – | –
CCCCC(O)c1ccc(CN(CCCCCCC(=O)O)S(C)(=O)=O)cc1 (centres undefined) | 502 | > 3200 | 423 | –
CC(C)(C)c1ccc(CN(Cc2cccc(CCC(=O)O)c2)S(C)(=O)=O)cc1 | 379 | > 3200 | 48 | –
CS(=O)(=O)N(CCCCCCC(=O)O)Cc1ccc(-c2ccccc2)cc1 | 289 | > 3200 | 457 | –
CC(C)(C)c1ccc(CN(Cc2cccc(CCC(=O)O)c2)S(=O)(=O)c2ccccc2)cc1 | 278 | > 3200 | 0.2 | –
CCCCCC(O)CCCN(CCCCCC(=O)O)S(C)(=O)=O (centres undefined) | 910 | – | – | –
CCCCc1ccc(CN(CCCCOCC(=O)O)S(C)(=O)=O)cc1 | 701 | > 3200 | 407 | –
CCCCCC(O)CCCN(CCCCC(=O)O)S(C)(=O)=O (centres undefined) | > 3200 | – | – | –
CCCCc1ccc(CN(c2ccccc2CCCC(=O)O)S(C)(=O)=O)cc1 | 494 | > 3200 | 103 | –
CCCCc1ccc(CN(c2ccc(CCCC(=O)O)cc2)S(C)(=O)=O)cc1 | 654 | > 3200 | 587 | –
CCCCc1ccc(CN(c2cccc(CCC(=O)O)c2)S(C)(=O)=O)cc1 | > 3200 | > 3200 | – | –
CCCCCC(=O)c1ccc(CN(CCCCCCC(=O)O)S(C)(=O)=O)cc1 | 636 | > 3200 | 887 | –
CCCCCC(O)c1ccc(CN(CCCCCCC(=O)O)S(C)(=O)=O)cc1 (centres undefined) | 93 | > 3200 | 44 | –
CCCCc1ccc(CN(CCCOc2cccc(C(=O)O)c2)S(C)(=O)=O)cc1 | 3130 | > 3200 | – | –
CC(C)(C)c1ccc(CN(Cc2cccc(OCC(=O)O)c2)S(=O)(=O)c2cccnc2)cc1 | 50 | > 3200 | 0.3 | Activity [4]: 20.6%; Activity [5]: 53.5%; Activity [6]: -4.7%; Activity [7]: 7.5%; Vd [8]: 0.49 L/kg; Activity [9]: 20.7%; Activity [10]: 2.5%; Activity [11]: 26.3%; half-life [12]: 19.8 min; Activity [13]: 27.5%; clearance [14]: 56 mL/min/kg; Activity [15]: 4.4%
CCCCC[C@H](O)/C=C/[C@H]1[C@H](O)CC(=O)[C@@H]1C/C=C\CCCC(=O)O [DINOPROSTONE] | – | 2.1 | – | EC50 [16]: 0.7 nM
